Results published in ChEMBL document CHEMBL5058577, “EUbOPEN Chemogenomics Library 2 (Multiplex)” (2022).

Tested on: HEK-293T
Test: Multiplex assay against HEK293T
Type: toxicity, cell-based
Details: human
How it was run: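 Live cells were stained at seeding with Hoechst33342, BioTracker Green Microtubule Cytoskeleton Dye, MitoTracker Red and Annexin V Alexa Fluor 680, then imaged on a CQ1 microscope at 37°C and 5% CO2 after compound addition. CellPathfinder machine-learning gating split cells into Hoechst high-intensity objects or normal cells. Normal cells were split into healthy, pyknosed or fragmented nuclei, and pyknosed cells into mitotic or apoptotic. Tubulin, mitochondrial-mass and membrane-permeability phenotypes are per cents of healthy-nucleus cells.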

[1] = 12 h, 1 µM, compound concentration 1 uM, replicate 1
[2] = 12 h, 1 µM, compound concentration 1 uM, replicate 2
[3] = 12 h, 10 µM, compound concentration 10 uM, replicate 1
[4] = 12 h, 10 µM, compound concentration 10 uM, replicate 2
[5] = 24 h, 1 µM, compound concentration 1 uM, replicate 1
[6] = 24 h, 1 µM, compound concentration 1 uM, replicate 2
[7] = 24 h, 10 µM, compound concentration 10 uM, replicate 1
[8] = 24 h, 10 µM, compound concentration 10 uM, replicate 2
[9] = 48 h, 1 µM, compound concentration 1 uM, replicate 1
[10] = 48 h, 1 µM, compound concentration 1 uM, replicate 2
[11] = 48 h, 10 µM, compound concentration 10 uM, replicate 1
[12] = 48 h, 10 µM, compound concentration 10 uM, replicate 2

## Nc1nc(-c2ccco2)c2cnn(Cc3ccccc3F)c2n1
[1]
  Population Apoptotic (%): 37%
  Population Fragmented Nuclei (%): 6%
  Population Healthy Nuclei (%): 76%
  Population Hoechst High Intensity Objects (%): 9%
  Population Membrane Permeable-Phenotype (%): 0%
  Population Mitochondria Different-Phenotype (%): 58%
  Population Mitotic Cells (%): 62%
  Population Normal (%): 90%
  Population Pyknosed Nuclei (%): 16%
  Population Tubulin-Different-Phenotype (%): 41%
  Total Cell Count: 300
[2]
  Population Apoptotic (%): 36%
  Population Fragmented Nuclei (%): 5%
  Population Healthy Nuclei (%): 81%
  Population Hoechst High Intensity Objects (%): 11%
  Population Mitochondria Different-Phenotype (%): 64%
  Population Mitotic Cells (%): 63%
  Population Normal (%): 88%
  Population Pyknosed Nuclei (%): 13%
  Population Tubulin-Different-Phenotype (%): 23%
  Total Cell Count: 404
[3]
  Population Apoptotic (%): 33%
  Population Fragmented Nuclei (%): 7%
  Population Healthy Nuclei (%): 73%
  Population Hoechst High Intensity Objects (%): 8%
  Population Membrane Permeable-Phenotype (%): 0%
  Population Mitochondria Different-Phenotype (%): 61%
  Population Mitotic Cells (%): 66%
  Population Normal (%): 91%
  Population Pyknosed Nuclei (%): 19%
  Population Tubulin-Different-Phenotype (%): 43%
  Total Cell Count: 306
[4]
  Population Apoptotic (%): 40%
  Population Fragmented Nuclei (%): 6%
  Population Healthy Nuclei (%): 76%
  Population Hoechst High Intensity Objects (%): 12%
  Population Mitochondria Different-Phenotype (%): 68%
  Population Mitotic Cells (%): 60%
  Population Normal (%): 87%
  Population Pyknosed Nuclei (%): 17%
  Population Tubulin-Different-Phenotype (%): 26%
  Total Cell Count: 265
[5]
  Population Apoptotic (%): 30%
  Population Fragmented Nuclei (%): 7%
  Population Healthy Nuclei (%): 77%
  Population Hoechst High Intensity Objects (%): 7%
  Population Membrane Permeable-Phenotype (%): 0%
  Population Mitochondria Different-Phenotype (%): 36%
  Population Mitotic Cells (%): 69%
  Population Normal (%): 92%
  Population Pyknosed Nuclei (%): 15%
  Population Tubulin-Different-Phenotype (%): 26%
  Total Cell Count: 396
[6]
  Population Apoptotic (%): 28%
  Population Fragmented Nuclei (%): 9%
  Population Healthy Nuclei (%): 81%
  Population Hoechst High Intensity Objects (%): 5%
  Population Mitochondria Different-Phenotype (%): 46%
  Population Mitotic Cells (%): 71%
  Population Normal (%): 94%
  Population Pyknosed Nuclei (%): 9%
  Population Tubulin-Different-Phenotype (%): 17%
  Total Cell Count: 514
[7]
  Population Apoptotic (%): 38%
  Population Fragmented Nuclei (%): 11%
  Population Healthy Nuclei (%): 67%
  Population Hoechst High Intensity Objects (%): 6%
  Population Membrane Permeable-Phenotype (%): 2%
  Population Mitochondria Different-Phenotype (%): 52%
  Population Mitotic Cells (%): 61%
  Population Normal (%): 93%
  Population Pyknosed Nuclei (%): 21%
  Population Tubulin-Different-Phenotype (%): 31%
  Total Cell Count: 334
[8]
  Population Apoptotic (%): 35%
  Population Hoechst High Intensity Objects (%): 10%
  Population Membrane Permeable-Phenotype (%): 0%
  Population Mitochondria Different-Phenotype (%): 59%
  Population Mitotic Cells (%): 64%
  Population Normal (%): 89%
  Population Tubulin-Different-Phenotype (%): 23%
  Total Cell Count: 328
[9]
  Population Apoptotic (%): 32%
  Population Fragmented Nuclei (%): 12%
  Population Healthy Nuclei (%): 75%
  Population Hoechst High Intensity Objects (%): 3%
  Population Membrane Permeable-Phenotype (%): 1%
  Population Mitochondria Different-Phenotype (%): 31%
  Population Mitotic Cells (%): 67%
  Population Normal (%): 96%
  Population Pyknosed Nuclei (%): 12%
  Population Tubulin-Different-Phenotype (%): 18%
  Total Cell Count: 641
[10]
  Population Apoptotic (%): 28%
  Population Fragmented Nuclei (%): 14%
  Population Healthy Nuclei (%): 78%
  Population Hoechst High Intensity Objects (%): 4%
  Population Mitochondria Different-Phenotype (%): 21%
  Population Mitotic Cells (%): 71%
  Population Normal (%): 95%
  Population Pyknosed Nuclei (%): 7%
  Population Tubulin-Different-Phenotype (%): 14%
  Total Cell Count: 769
[11]
  Population Apoptotic (%): 36%
  Population Fragmented Nuclei (%): 16%
  Population Healthy Nuclei (%): 73%
  Population Hoechst High Intensity Objects (%): 7%
  Population Membrane Permeable-Phenotype (%): 0%
  Population Mitochondria Different-Phenotype (%): 42%
  Population Mitotic Cells (%): 63%
  Population Normal (%): 92%
  Population Pyknosed Nuclei (%): 9%
  Population Tubulin-Different-Phenotype (%): 19%
  Total Cell Count: 412
[12]
  Population Apoptotic (%): 28%
  Population Fragmented Nuclei (%): 13%
  Population Healthy Nuclei (%): 74%
  Population Mitochondria Different-Phenotype (%): 43%
  Population Mitotic Cells (%): 71%
  Population Pyknosed Nuclei (%): 12%
  Population Tubulin-Different-Phenotype (%): 15%
  Total Cell Count: 398
